Assay [1] has as its target T1, Inhibitor of nuclear factor kappa-B kinase subunit epsilon (Homo sapiens) (UniProt Q14164).
T1 sequence (whole entry): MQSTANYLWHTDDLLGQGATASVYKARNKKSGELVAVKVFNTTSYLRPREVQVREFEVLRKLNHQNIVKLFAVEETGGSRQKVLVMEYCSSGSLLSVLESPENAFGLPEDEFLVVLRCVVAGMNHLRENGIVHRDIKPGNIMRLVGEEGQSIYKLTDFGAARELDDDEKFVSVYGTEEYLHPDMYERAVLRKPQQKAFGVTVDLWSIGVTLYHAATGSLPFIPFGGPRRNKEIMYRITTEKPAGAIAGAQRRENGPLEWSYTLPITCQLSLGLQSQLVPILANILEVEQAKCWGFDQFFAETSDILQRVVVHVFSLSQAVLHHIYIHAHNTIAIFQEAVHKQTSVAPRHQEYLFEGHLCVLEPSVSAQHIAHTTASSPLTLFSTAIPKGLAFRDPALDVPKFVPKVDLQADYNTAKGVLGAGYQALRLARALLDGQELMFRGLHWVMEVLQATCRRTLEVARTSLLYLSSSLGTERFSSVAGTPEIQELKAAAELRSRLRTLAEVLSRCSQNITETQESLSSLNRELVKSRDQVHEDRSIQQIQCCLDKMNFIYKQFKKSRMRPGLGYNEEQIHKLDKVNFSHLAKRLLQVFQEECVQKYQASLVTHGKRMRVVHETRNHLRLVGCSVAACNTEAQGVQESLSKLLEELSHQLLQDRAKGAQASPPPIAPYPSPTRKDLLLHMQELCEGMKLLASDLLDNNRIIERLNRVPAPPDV
Kind of assay: Inhibition of recombinant IKKepsilon (unknown origin) using ulight-rpS6 as substrate at 20 uM after 2 hrs by LANCE ultra TR-FRET assay relative to control. (TR-FRET usually uses a lanthanide donor and a delayed reading to cut background.)

Assay [2] concerns the target T2, Retinoic acid receptor alpha (Homo sapiens) (UniProt P10276).
T2 sequence (whole entry): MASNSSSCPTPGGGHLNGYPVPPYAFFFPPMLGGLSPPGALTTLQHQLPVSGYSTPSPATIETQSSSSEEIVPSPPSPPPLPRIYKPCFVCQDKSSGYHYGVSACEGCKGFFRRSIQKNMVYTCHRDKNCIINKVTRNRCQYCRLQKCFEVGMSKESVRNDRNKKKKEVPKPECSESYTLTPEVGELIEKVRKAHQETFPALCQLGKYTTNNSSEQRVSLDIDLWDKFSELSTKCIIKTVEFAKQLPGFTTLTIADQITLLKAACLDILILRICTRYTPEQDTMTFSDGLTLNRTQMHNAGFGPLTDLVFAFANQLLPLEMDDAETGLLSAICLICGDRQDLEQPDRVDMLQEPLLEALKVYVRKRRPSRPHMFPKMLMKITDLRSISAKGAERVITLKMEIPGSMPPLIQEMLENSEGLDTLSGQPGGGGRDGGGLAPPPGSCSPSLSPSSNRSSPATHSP
Kind of assay: Agonist activity at Gal4-fused RARalpha (unknown origin) transfected in HEK293 cells assessed as induction of transcriptional activity at 4 uM after 6 hrs by luciferase/beta-galactosidase reporter gene assay relative to control. It counts as cell-based. Put shortly: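 Gal4-RARα or Gal4-RXRα (10 ng) plus 2 ng β-galactosidase vector, calcium phosphate transfection into HEK-293 cells carrying a 5×UAS luciferase reporter. After 16 h, cells were washed and given 5% charcoal-treated FBS medium, then rested 2 h. Stimulation was with 4 µM compound or 0.1% DMSO; controls were 1 µM atRA (RARα) or 1 µM CD3254 (RXRα). Harvest was at 6 h (RARα) or 24 h (RXRα). Luciferase/β-gal ratio was expressed as fold over unstimulated cells. Data: 2 experiments, triplicate.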
A general note: Reporter assays use an easily measured gene product as a stand-in for the process of interest.

A short description of assay [3]: Cytotoxicity against human Jurkat T cells assessed as cell viability after 24 hrs by CellTiter-Glo assay. The assay is classed as functional, cell-based. The method in brief: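 Jurkat cells were seeded the day before treatment in RPMI with 0.5% FBS (10,000 cells/well). They were treated in triplicate across an 8-point dose series starting at 10 µM, with DMSO ≤0.1% as solvent control. ATP was measured by CellTiter-Glo luminescence after 24 h; a time-0 reading separated cytostatic from cytotoxic effects. IC50 was fitted from the curve.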

Assay [4] addresses T3, Inhibitor of nuclear factor kappa-B kinase subunit beta (Homo sapiens, UniProt O14920).
T3 sequence (O14920 whole entry): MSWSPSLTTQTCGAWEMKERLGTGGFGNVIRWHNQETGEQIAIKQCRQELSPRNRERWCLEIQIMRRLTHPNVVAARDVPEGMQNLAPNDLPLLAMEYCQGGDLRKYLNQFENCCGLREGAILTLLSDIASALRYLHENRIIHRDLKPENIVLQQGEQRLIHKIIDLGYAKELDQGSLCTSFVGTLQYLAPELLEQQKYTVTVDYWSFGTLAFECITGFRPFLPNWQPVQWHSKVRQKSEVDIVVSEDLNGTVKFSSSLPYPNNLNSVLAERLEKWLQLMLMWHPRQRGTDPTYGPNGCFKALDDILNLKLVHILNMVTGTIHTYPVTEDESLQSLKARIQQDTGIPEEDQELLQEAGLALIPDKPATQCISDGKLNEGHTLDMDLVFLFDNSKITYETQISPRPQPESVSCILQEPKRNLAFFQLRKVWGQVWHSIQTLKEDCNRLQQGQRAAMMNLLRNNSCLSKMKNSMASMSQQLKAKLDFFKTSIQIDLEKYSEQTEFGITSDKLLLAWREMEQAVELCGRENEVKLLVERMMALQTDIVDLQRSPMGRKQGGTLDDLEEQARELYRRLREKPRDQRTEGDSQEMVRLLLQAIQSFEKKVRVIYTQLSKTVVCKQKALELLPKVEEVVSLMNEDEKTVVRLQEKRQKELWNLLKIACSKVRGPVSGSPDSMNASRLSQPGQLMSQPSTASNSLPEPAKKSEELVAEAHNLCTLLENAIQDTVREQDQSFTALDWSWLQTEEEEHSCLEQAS
Kind of assay: Inhibition of recombinant IKKbeta (unknown origin) using ulight-IkappaomegaBalpha as substrate after 1 hr by LANCE ultra TR-FRET assay.

As usually defined, the inhibition is how much of the control response was suppressed. Take `COCCOCOc1ccc(-c2ncc(/C=C/C(=O)O)nc2OC)cc1C12CC3CC(CC(C3)C1)C2`: in assay [1], the inhibition is 9.4%. In assay [2], the fold change (FC) turned out to be 1.1.
On to `COCCOCOc1cc(C)c(-c2ncc(/C=C/C(=O)O)s2)cc1C12CC3CC(CC(C3)C1)C2`, for which, in assay [1], the inhibition was 11.1%. Moreover, in assay [2], the fold change (FC) was 1.9.
The term IC50 denotes the concentration that inhibits the measured activity by half. With `Cc1cc(O)c(C23CC4CC(CC(C4)C2)C3)cc1-c1ccc(/C=C/C(=O)O)cc1Cl`, the IC50 in assay [3] is 4.04 µM. The inhibition in assay [1] stood at 11.9%.
With `COCCOCOc1cc(C)c(-c2ncc(/C=C/C(=O)O)nc2OC)cc1C12CC3CC(CC(C3)C1)C2`, in assay [1], the inhibition is 5.9%. In addition, the fold change (FC) in assay [2] came to 0.8.
On to `O=C(O)c1ccc(-c2cnc(-c3ccc(O)c(C45CC6CC(CC(C6)C4)C5)c3)s2)cc1`, for which the figures for the IC50 in assay [4] and in assay [3] were 3.37 µM and 2.24 µM, respectively. Besides, the inhibition in assay [1] was determined as 11.6%.
In the case of `O=C(O)/C=C/c1cnc(-c2ccc(O)c(C34CC5CC(CC(C5)C3)C4)c2)s1`, the inhibition in assay [1] is 0%. In addition, the fold change (FC) in assay [2] turned out to be 1.1.
`Cc1cc(O)c(C23CC4CC(CC(C4)C2)C3)cc1-c1ncc(/C=C/C(=O)O)s1`: the inhibition in assay [1] came to 0%. Moreover, the fold change (FC) in assay [2] came to 1.
Consider `COc1nc(/C=C/C(=O)O)cnc1-c1ccc(O)c(C23CC4CC(CC(C4)C2)C3)c1`, for which the IC50 in assay [3] is 5.01 µM. The inhibition in assay [1] was 7.8%.
Turning to `COc1nc(-c2ccc(C(=O)O)cc2)cnc1-c1ccc(O)c(C23CC4CC(CC(C4)C2)C3)c1`, the IC50 in assay [4] is 7.81 µM; in assay [3], 3.13 µM. Moreover, the inhibition in assay [1] came out at 26.1%. The fold change (FC) in assay [2] is 1.9.
In the case of `COCCOCOc1cc(C)c(-c2ncc(-c3ccc(C(=O)O)cc3)s2)cc1C12CC3CC(CC(C3)C1)C2`, the IC50 was determined as 4.43 µM in assay [4] and 5.71 µM in assay [3]. Also, the inhibition in assay [1] was found to be 17%.
Consider `COCCOCOc1ccc(-c2ncc(-c3ccc(C(=O)O)cc3)s2)cc1C12CC3CC(CC(C3)C1)C2`, for which the IC50 in assay [4] was determined as 5.16 µM. In addition, the inhibition in assay [1] stood at 25.3%. Moreover, the fold change (FC) in assay [2] was 1.2.
Regarding `COCCOCOc1cc(C)c(-c2ccc(/C=C/C(=O)O)cc2Cl)cc1C12CC3CC(CC(C3)C1)C2`, the inhibition in assay [1] came to 2.9%. Besides, the fold change (FC) in assay [2] worked out at 1.8.
Regarding `COCCOCOc1cc(C)c(-c2ccc3cc(C(=O)O)ccc3c2Cl)cc1C12CC3CC(CC(C3)C1)C2`, the IC50 in assay [4] is 7.06 µM; in assay [3], 5.62 µM. In addition, in assay [1], the inhibition turned out to be 13.7%.
For the molecule `COCCOCOc1cc(C)c(-c2ccc(CC(=O)O)cc2Cl)cc1C12CC3CC(CC(C3)C1)C2`, in assay [1], the inhibition turned out to be 0%. Further, in assay [2], the fold change (FC) was determined as 1.3.
On to `COc1nc(/C=C/C(=O)O)cnc1-c1cc(C23CC4CC(CC(C4)C2)C3)c(O)cc1C`, for which the IC50 in assay [3] was determined as 5.38 µM. In addition, in assay [1], the inhibition is 6.7%.
Turning to `Cc1cc(O)c(C23CC4CC(CC(C4)C2)C3)cc1-c1ccc(CC(=O)O)cc1Cl`, the IC50 in assay [3] was found to be 3.98 µM. For the same molecule, the inhibition in assay [1] was found to be 8.5%.
Regarding `CC(=O)NCCCOc1cc(/C=C/C(=O)O)ccc1-c1cc(C23CC4CC(CC(C4)C2)C3)c(O)cc1C`, the IC50 in assay [3] amounted to 2.61 µM. Further, the inhibition in assay [1] worked out at 5.2%.
In the case of `Cc1cc(O)c(C23CC4CC(CC(C4)C2)C3)cc1-c1ccc2cc(C(=O)O)ccc2c1Cl`, the IC50 stood at 4.75 µM in assay [4] and 2.19 µM in assay [3]. In assay [1], the inhibition worked out at 41.5%.
The matching figures for `Cc1cc(O)c(C23CC4CC(CC(C4)C2)C3)cc1-c1ncc(-c2ccc(C(=O)O)cc2)s1`: 4.78 µM, 4.4 µM and 0%.
Take `COCCOCOc1ccc(-c2ncc(-c3ccc(C(=O)O)cc3)nc2OC)cc1C12CC3CC(CC(C3)C1)C2`: the inhibition in assay [1] turned out to be 18.8%. In addition, the fold change (FC) in assay [2] came out at 1.1.
Regarding `COCCOCOc1ccc(-c2ncc(/C=C/C(=O)O)s2)cc1C12CC3CC(CC(C3)C1)C2`, in assay [1], the inhibition amounted to 14.3%. For the same molecule, the fold change (FC) in assay [2] amounted to 1.
